From publication PMC7992179 (ACS Omega, 2021)
Where “and” joins values, the source holds several entries; their conditions need not be identical. Equal values may be shown once.

What was measured:
PTZ-induced convulsions = PTZ-induced convulsions in mice; assay type: in vivo; details: for average duration of seizure / latency time / seizure score / mortality: 5 mg/kg i.p., PTZ 70 mg/kg i.p., n = 10; for average duration of seizure / latency time / seizure score: mean ± SEM; for enhancement of latency time of PTZ-induced seizures compared with the standard LTG drug: vs LTG; for protection against PTZ-induced convulsions: dose of 5 mg/kg
How it was run: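 Overnight-fasted albino mice (n = 10 per group) received test compound at 5 mg/kg i.p., suspended in carboxymethylcellulose and sonicated. Controls were vehicle, PTZ alone and lamotrigine (dose-finding at 1–5 mg/kg). Clonic seizures were induced with PTZ 70 mg/kg i.p. Recorded: latency, convulsion duration, number of convulsions, protection, and a 0–6 seizure score (6 = death). Mean ± SEM; one-way ANOVA with Dunnett's test versus the PTZ group.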

[1] = system: motor coordination on rotating rod; test: Neurotoxicity / minimal motor impairment, rotating rod; assay type: in vivo; details: rod observed 5 min, mean ± SEM, 10 mice
How it was run: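 White albino mice of either sex, 8–10 weeks, 25–35 g, were trained on a rotating rod (2.5 cm diameter, 25 cm high). After i.p. dosing (10, 30 or 50 mg/kg), motor coordination was scored over 5 min at 30 min and 4 h. Neurotoxicity meant failure to stay on the rod for 1 min. 10 mice per group; mean ± SEM.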

MCF-7 cell line = test: MTT cytotoxicity assay in MCF-7 cells; assay type: cell-based, human; details: for % inhibition/stimulation: conc. 30 μM
How it was run: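 MCF-7 cells grown in Eagle's MEM with 10% FBS, 1% penicillin/streptomycin, 0.1 mM non-essential amino acids, 10 μg/mL insulin and 1 mM sodium pyruvate at 37 °C, 5% CO2. Trypsin/EDTA-harvested cells were seeded at 6 × 10^4 cells/mL and incubated overnight. Test compound (1–30 μM, or a fixed 30 μM screen against doxorubicin) was applied for 48 h. MTT 0.5 mg/mL for 4 h, DMSO, A570; % inhibition and IC50.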

Molecule | average duration of seizure (PTZ-induced convulsions) [s] | latency time (PTZ-induced convulsions) [s] | seizure score (PTZ-induced convulsions) [counts] | mortality (PTZ-induced convulsions) [counts] | enhancement of latency time of PTZ-induced seizures compared with the standard LTG drug (PTZ-induced convulsions; 5 mg/kg) [%] | time on Rod ([1]; dose 10 mg/kg i.p.) [s] | time on Rod ([1]; dose 30 mg/kg i.p.) [s] | time on Rod ([1]; dose 50 mg/kg i.p.) [s] | IC50 ± SD (MCF-7 cell line; MCF-7, 1–30 μM, 48 h, MTT) | % inhibition/stimulation (MCF-7 cell line; 48 h, MTT) [%] | protection against PTZ-induced convulsions (PTZ-induced convulsions) [%] | IC50 (MCF-7 cell line; read-out: IC50 ± SD, MCF-7, 1–30 μM, 48 h, MTT) [µM] | time on Rod ([1]; dose 50 mg/kg i.p., 50 mg/kg) | latency time (PTZ-induced convulsions; listed as LTG control) [s] | decrease in the time duration of convulsions as compared to PTZ (negative control) (PTZ-induced convulsions; 5 mg/kg, vs PTZ negative control) [%] | mice protected from clonic convulsions (PTZ-induced convulsions; LTG monotherapy 5 mg/kg) [%] | highest nonprotective dose in the PTZ model (PTZ-induced convulsions; monotherapy, doses 1-5 mg/kg tested against clonic convulsions) [mg/kg] | time on Rod ([1]; dose 10 mg/kg i.p., 10 mg/kg) [s] | time on Rod ([1]; dose 30 mg/kg i.p., 30 mg/kg) [s] | inhibition at 30 µM (MCF-7 cell line; Homo sapiens, MCF7, 48 h, read-out: % inhibition/stimulation) [%]
2,2′-{[6-(2,3-Dichlorophenyl)-1,2,4-Triazine-3,5-Diyl]bis[azanylylidene(E)methanylylidene]}diphenol Zinc Chloride Coordinate Complex [4b] | 81.5 ± 2.1 | 240.0 ± 10.3 | 10.0 ± 6.5 | 0.0 | 13 | 105.0 ± 98.5 | 80.6 ± 78.6 | 54.26 ± 42.3 | inactive | 0.00 | – | – | – | – | – | – | – | – | – | –
2,2′-{[6-(2,3-Dichlorophenyl)-1,2,4-triazine-3,5-diyl]bis[azanylylidene(E)methanylylidene]}diphenol Copper Acetate Coordinate Complex [5b] | 97.5 ± 28.3 | 250.0 ± 88.3 | 11.0 ± 2.4 | 1 | 18 | 116.7 ± 94.3 | 100.0 ± 86.3 | 75.83 ± 54.3 | inactive | 0.00 | 90 | – | – | – | – | – | – | – | – | –
2,2′-{[6-(2,3-Dichlorophenyl)-1,2,4-triazine-3,5-diyl]bis[azanylylidene(E)methanylylidene]}diphenol Dibutyl Tin Dichloride Coordinate Complex [7b] | 99 ± 7.1 | 190.0 ± 70.1 | 12.0 ± 1.5 | 0.0 | – | 80.0 ± 27.6 | 68.9 ± 25.7 | 45.64 ± 19.3 | inactive | 0.00 | – | – | – | – | – | – | – | – | – | –
2,2′-{[6-(2,3-Dichlorophenyl)-1,2,4-triazine-3,5-diyl]bis[azanylylidene(E)methanylylidene]}diphenol Silver Nitrate Coordinate Complex [6b] | 95 ± 10.5 | 330.0 ± 67.8 | 12.0 ± 1.8 | 0.0 | 56 | 153.3 ± 92.7 | 146.3 ± 90.9 | 130.0 ± 91.7 | – | 101.2 | – | 11.9 ± 0.27 | – | – | – | – | – | – | – | –
4-{[(3-{(E)-[(4-Hydroxy-3-methoxyphenyl)methylidene]amino}-6-(2,3-dichlorophenyl)-1,2,4-triazin-5-yl)imino]methyl}-2-methoxyphenol Copper Acetate Coordinate Complex [5c] | 115 ± 10.0 | 230.0 ± 70.1 | 10.0 ± 2.6 | 0.0 | 8 | 121.7 ± 98.3 | 90.0 ± 85.6 | 75.64 ± 52.7 | inactive | 0.00 | – | – | – | – | – | – | – | – | – | –
4-{[(3-{(E)-[(4-Hydroxy-3-methoxyphenyl)methylidene]amino}-6-(2,3-dichlorophenyl)-1,2,4-triazin-5-yl)imino]methyl}-2-methoxyphenol Dibutyl Tin Dichloride Coordinate Complex [7c] | 125 ± 15.3 | 160.0 ± 49.0 | 11.0 ± 1.6 | 0.0 | – | 190.0 ± 74.6 | 167.4 ± 89.8 | – | inactive | 0.00 | – | – | 140.5 ± 94.9 s and 140.5 ± 94.0 s | – | – | – | – | – | – | –
4-{[(3-{(E)-[(4-Hydroxy-3-methoxyphenyl)methylidene]amino}-6-(2,3-dichlorophenyl)-1,2,4-triazin-5-yl)imino]methyl}-2-methoxyphenol Zinc Chloride Coordinate Complex [4c] | 81.5 ± 1.5 | 250.0 ± 10.3 | 14.0 ± 3.7 | 0.0 | 18 | 80.0 ± 75.3 | 50.6 ± 42.5 | 30.65 ± 25.7 | inactive | 0.00 | – | – | – | – | – | – | – | – | – | –
Oc1ccccc1/C=N/c1nnc(-c2cccc(Cl)c2Cl)c(/N=C/c2ccccc2O)n1 [3b, 2,2′-{[6-(2,3-Dichlorophenyl)-1,2,4-triazine-3,5-diyl]bis[azanylylidene(E)methanylylidene]}diphenol] | – | – | – | – | – | 110.8 ± 98.6 | 90.5 ± 82.3 | 65.97 ± 54.9 | – | – | – | – | – | – | – | – | – | – | – | –
COc1cc(C=Nc2nc(/N=C/c3ccc(O)c(OC)c3)nnc2-c2cccc(Cl)c2Cl)ccc1O [3c, 4-{[(3-{(E)-[(4-Hydroxy-3-methoxyphenyl)methylidene]amino}-6-(2,3-dichlorophenyl)-1,2,4-triazin-5-yl)imino]methyl}-2-methoxyphenol] | – | – | – | – | – | 140.7 ± 92.4 | 126.4 ± 88.0 | 100.0 ± 82.3 | – | – | – | – | – | – | – | – | – | – | – | –
Nc1nnc(-c2cccc(Cl)c2Cl)c(N)n1 [LTG, 3,5-diamino-6-(2,3-dichlorophenyl)-1,2,4-triazine, reference compound] | 90 ± 3.5 | ~212 | 11.0 ± 2.3 | 0.0 | – | 290.0 ± 16.7 | 245.8 ± 15.4 | 200.7 ± 13.7 | – | – | – | – | – | 211.7 ± 98.1 | 42 | 6 | 5 | – | – | –
C1CCc2nnnn2CC1 [PTZ, pentylenetetrazole, reference compound] | – | – | – | – | – | – | – | – | – | – | – | – | 7.7 ± 2.4 s | – | – | – | – | 16.67 ± 8.165 | 10.46 ± 1.654 | –
COc1cccc2c1C(=O)c1c(O)c3c(c(O)c1C2=O)C[C@@](O)(C(=O)CO)C[C@@H]3O[C@H]1C[C@H](N)[C@H](O)[C@H](C)O1 [doxorubicin (DOX), doxorubicin, reference compound] | – | – | – | – | – | – | – | – | – | – | – | – | – | – | – | – | – | – | – | 101
(1E,2Z)-N-[6-(2,3-Dichlorophenyl)-5-{(E)-[(2E)-3-phenylprop-2-en-1-ylidene]amino}-1,2,4-triazin-3-yl]prop-2-en-1-imine Copper Acetate Coordinate Complex [5a] | 81.5 ± 2.1 | 170.0 ± 45.2 | 11.0 ± 1.9 | 0.0 | – | 76.7 ± 19.7 | 55.9 ± 12.9 | 40.9 ± 10.7 | inactive | 0.00 | – | – | – | – | – | – | – | – | – | –
(1E,2Z)-N-[6-(2,3-Dichlorophenyl)-5-{(E)-[(2E)-3-phenylprop-2-en-1-ylidene]amino}-1,2,4-triazin-3-yl]prop-2-en-1-imine Dibutyl Tin Dichloride Coordinate Complex of L1 [7a] | 110 ± 14.1 | 220.0 ± 72.7 | 12.0 ± 1.2 | 0.0 | 4 | 155.0 ± 97.5 | 130.6 ± 92.4 | 100.4 ± 87.7 | inactive | 0.00 | – | – | – | – | – | – | – | – | – | –
(1E,2Z)-N-[6-(2,3-Dichlorophenyl)-5-{(E)-[(2E)-3-phenylprop-2-en-1-ylidene]amino}-1,2,4-triazin-3-yl]prop-2-en-1-imine Silver Nitrate Coordinate Complex [6a] | 105 ± 7.1 | 180.0 ± 75.9 | 11.0 ± 2.3 | 1 | – | 141.7 ± 102.5 | 120.0 ± 98.7 | 75.8 ± 20.3 | inactive | 0.00 | 90 | – | – | – | – | – | – | – | – | –
